Results on 13 compounds are retold here after ChEMBL document CHEMBL1138596, “Synthesis and biological evaluation of novel 4-(hetero) aryl-2-piperazino quinazolines as anti-leishmanial and anti-proliferative agents” (Bioorg Med Chem Lett, 2009).

Values after ≈ are worked out from the molar mass of the structure shown. A value given as a limit tells only on which side of the number the result lay.

Data set [1] deals with Leishmania donovani. The data set can be described thus: Antileishmanial activity against Leishmania donovani MHOM/IN/Dd8 promastigotes assessed as luciferase activity after 72 hrs. The data set is classed as functional, organism-based. Particulars: MHOM/IN/Dd8, 72 h. In outline: (§1)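 L. donovani parasites transfected with firefly luciferase gene, maintained in medium 199 with 10% fetal calf serum, penicillin (50 U/ml) and streptomycin under G418 pressure; compounds tested at various concentrations against transgenic promastigotes and intracellular amastigotes; IC50 calculated by Probit analysis.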

Data set [2] has as its system Leishmania donovani. Description: Antileishmanial activity against Leishmania donovani MHOM/IN/Dd8 amastigotes infected in mouse J774A1 cells assessed as luciferase activity after 48 hrs. The data set is classed as functional, organism-based. As to conditions: for IC50: MHOM/IN/Dd8, J774.A1, 48 h; for Activity: J774.A1. In outline: as §1
Data set [3] in a line: Cytotoxicity against mouse J774A1 cells. The format is cell-based, J774.A1. In outline:
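Mouse macrophage line J-774-A-1; cytotoxicity read by MTT assay.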

A short description of data set [4]: (§2) Selectivity index, ratio of CC50 for mouse J774A1 cells to IC50 for Leishmania donovani MHOM/IN/Dd8 amastigotes. The data set is classed as functional, J774.A1.
The next data set deals with DU-145. The data set can be described thus: Antiproliferative activity against human DU145 cells by MTT assay. The data set is classed as functional, cell-based. In outline:
(§3)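 Twofold serial dilutions of compound up to a highest concentration of 50 µg/mL; viability read by MTT assay; panel of DU145 prostate, MCF-7 breast, KB oral epidermal, C33A cervical carcinoma lines and non-cancerous VERO cells.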
For orientation: Tetrazolium dyes change colour on reduction, which living cells bring about.

Another data set relates to MCF7. The data set can be described thus: Antiproliferative activity against human MCF7 cells by MTT assay. The data set is classed as functional, cell-based. The gist of the method: as §3
A further data set relates to C-33-A. Description: Antiproliferative activity against human C33A cells by MTT assay. The data set is classed as functional, cell-based. The gist of the method:
as §3

Another data set relates to KB. The data set can be described thus: Antiproliferative activity against human KB cells by MTT assay. The format is functional, cell-based. The gist of the method: as §3
The next data set concerns Vero. Description: Antiproliferative activity against african green monkey Vero cells by MTT assay. The data set is classed as cell-based. As to conditions: Chlorocebus sabaeus. The gist of the method: as §3
Another data set relates to J774.A1. Described as §2. The data set is classed as functional.

With `Fc1ccc(N2CCN(c3nc(-c4c[nH]c5ccccc45)c4ccccc4n3)CC2)cc1`, the IC50 (as a rule, the point on the concentration scale where inhibition reaches its midpoint) in the data set with Leishmania donovani [1] was 1.72 µg/mL (≈ 4.06 µM); with Leishmania donovani [2] it was 12.3 µg/mL (≈ 29.1 µM); in the data set with DU-145, over 50 µg/mL; in the data set on MCF7, over 50 µg/mL; with C-33-A, over 50 µg/mL; in the data set on KB, over 50 µg/mL. For the same compound, the IC50 with Vero is over 50 µg/mL. For the same compound, in [3], half-maximal cytotoxicity (CC50) was put at 23.4 µg/mL (≈ 55.3 µM). For the same compound, the “Ratio CC50/IC50” value in data set [4] is 1.9.
`COc1cc(OC)c(-c2nc(N3CCN(C)CC3)nc3ccccc23)c(OC)c1`: the IC50 was 6.2 µg/mL (≈ 15.7 µM) in the data set with Leishmania donovani [1]; 12.4 µg/mL (≈ 31.6 µM) with Leishmania donovani [2]; over 50 µg/mL in the data set on DU-145; over 50 µg/mL with MCF7; over 50 µg/mL with C-33-A; over 50 µg/mL in the data set on KB. In the data set on Vero, this compound yielded an IC50 of over 50 µg/mL. In addition, the CC50 (usually the concentration that lowers cell viability or growth by half) in data set [3] was over 100 µg/mL. In addition, in data set [4], the “Ratio CC50/IC50” value is over 8.03.
As to `c1ccc2c(-c3c[nH]c4ccccc34)nc(N3CCOCC3)nc2c1`, the half-maximal inhibitory concentration (IC50) in the data set on Leishmania donovani [1] is 1.8 µg/mL (≈ 5.45 µM); in the data set with Leishmania donovani [2], 25.1 µg/mL (≈ 76.1 µM); in the data set on DU-145 it was over 50 µg/mL; in the data set on MCF7 it was over 50 µg/mL; in the data set with C-33-A, over 50 µg/mL; in the data set on KB, over 50 µg/mL. In the data set with Vero, this compound gave an IC50 of over 50 µg/mL. The CC50 in data set [3] was determined as 50.1 µg/mL (≈ 152 µM). For the same compound, in data set [4], the “Ratio CC50/IC50” value is reported as 1.99.
Consider `c1ccc2c(-c3c[nH]c4ccccc34)nc(N3CCCCC3)nc2c1`, for which the concentration for half-maximal inhibition (IC50) in the data set on Leishmania donovani [1] was over 10 µg/mL; in the data set on DU-145 it was over 50 µg/mL; with MCF7, over 50 µg/mL; in the data set with C-33-A, over 50 µg/mL; in the data set on KB, over 50 µg/mL; in the data set with Vero, over 50 µg/mL.
As to `CN1CCN(c2nc(-c3cn(C)c4ccccc34)c3ccccc3n2)CC1`, the IC50 with Leishmania donovani [1] was 0.62 µg/mL (≈ 1.73 µM); with DU-145, over 50 µg/mL; in the data set on MCF7, over 50 µg/mL; with C-33-A, over 50 µg/mL; with KB it was over 50 µg/mL; with Vero it was over 50 µg/mL. The Activity entry with Leishmania donovani [2] is “Toxic”. Also, the CC50 in [3] is 1.03 µg/mL (≈ 2.88 µM).
In the case of `c1ccc2c(-c3c[nH]c4ccccc34)nc(N3CCNCC3)nc2c1`, the half-inhibitory concentration (IC50) came to 0.56 µg/mL (≈ 1.7 µM) in the data set with Leishmania donovani [1]; 12.5 µg/mL (≈ 37.9 µM) in the data set on DU-145; 14.1 µg/mL (≈ 42.8 µM) with MCF7; 8.2 µg/mL (≈ 24.9 µM) in the data set on C-33-A; 4 µg/mL (≈ 12.1 µM) in the data set with KB; 8.9 µg/mL (≈ 27 µM) in the data set on Vero. In addition, the Activity result in the data set on Leishmania donovani [2] was “Toxic”. Also, the midpoint of cytotoxicity in data set [3], the CC50, lay at 3.11 µg/mL (≈ 9.44 µM).
Take `COc1ccc(-c2nc(N3CCNCC3)nc3ccccc23)c(OC)c1`: the IC50 in the data set with Leishmania donovani [1] was 0.624 µg/mL (≈ 1.78 µM); with Leishmania donovani [2] it was 5.11 µg/mL (≈ 14.6 µM); in the data set on DU-145, over 50 µg/mL; in the data set with MCF7 it was over 50 µg/mL; in the data set on C-33-A, over 50 µg/mL; in the data set on KB it was over 50 µg/mL. Further, the IC50 in the data set on Vero was over 50 µg/mL. In [3], this compound returned a CC50 of 3.98 µg/mL (≈ 11.4 µM). Besides, the “Ratio CC50/IC50” value in [4] is listed as 0.78.
`Cn1cc(-c2nc(N3CCNCC3)nc3ccccc23)c2ccccc21`: the half-inhibitory concentration (IC50) in the data set on Leishmania donovani [1] is 0.28 µg/mL (≈ 0.815 µM); in the data set with Leishmania donovani [2], 12.5 µg/mL (≈ 36.4 µM); in the data set with DU-145, over 50 µg/mL; in the data set on MCF7, over 50 µg/mL; in the data set on C-33-A, over 50 µg/mL; in the data set on KB it was over 50 µg/mL. The compound also showed an IC50 in the data set on Vero of over 50 µg/mL. This compound also showed a half-maximal cytotoxic concentration (CC50) in data set [3] of 16 µg/mL (≈ 46.6 µM). The “Ratio CC50/IC50” value in data set [4] was found to be 1.28.
As for `CN1CCN(c2nc(-c3c[nH]c4ccccc34)c3ccccc3n2)CC1`, the IC50 with Leishmania donovani [1] was determined as 0.68 µg/mL (≈ 1.98 µM); in the data set with Leishmania donovani [2] it was 4.17 µg/mL (≈ 12.1 µM); in the data set with DU-145, 20.8 µg/mL (≈ 60.6 µM); in the data set on MCF7 it was 6 µg/mL (≈ 17.5 µM); with C-33-A, 11.5 µg/mL (≈ 33.5 µM); with KB, 4.9 µg/mL (≈ 14.3 µM). The compound further registered a concentration for half-maximal inhibition (IC50) with Vero of 22.3 µg/mL (≈ 64.9 µM). Moreover, it took 7.27 µg/mL (≈ 21.2 µM) to reach half-maximal cytotoxicity in [3] (CC50). Also, the “Ratio CC50/IC50” value in data set [4] is recorded as 1.74.
Consider Sodium stilbogluconate, for which the Ratio CC50/IC50 in the data set with J774.A1 came to 6.38.
Take `COc1ccc(-c2nc(N3CCN(C)CC3)nc3ccccc23)c(OC)c1`: the IC50 in the data set on Leishmania donovani [1] was 3.79 µg/mL (≈ 10.4 µM); in the data set with Leishmania donovani [2], 4.28 µg/mL (≈ 11.7 µM); in the data set with DU-145, over 50 µg/mL; in the data set on MCF7 it was over 50 µg/mL; in the data set with C-33-A, over 50 µg/mL; with KB, over 50 µg/mL. The 50% inhibitory concentration (IC50) in the data set with Vero is over 50 µg/mL. Besides, the midpoint of cytotoxicity in data set [3], the CC50, lay at 18 µg/mL (≈ 49.4 µM). The “Ratio CC50/IC50” value in data set [4] is given as 4.21.
Regarding `COc1cc(OC)c(-c2nc(N3CCNCC3)nc3ccccc23)c(OC)c1`, the IC50 in the data set with Leishmania donovani [1] was 0.25 µg/mL (≈ 0.657 µM); in the data set on DU-145 it was over 50 µg/mL; in the data set with MCF7, over 50 µg/mL; in the data set on C-33-A, over 50 µg/mL; in the data set on KB, over 50 µg/mL; in the data set with Vero, over 50 µg/mL. Besides, the Activity result in the data set with Leishmania donovani [2] is “Toxic”.
For the compound `N=C(N)c1ccc(OCCCCCOc2ccc(C(=N)N)cc2)cc1` [PENTAMIDINE], the “Ratio CC50/IC50” value in [4] came out at 2.07.
